Sampled rows, rich in hits. Any-hit rate of the full collection: about 2%.
PglD DTNB = C. jejuni PglD acetyltransferase inhibitors, primary screen, biochemical, DTNB colorimetric, single point. inhibition, % at 12.5 µM. 360,000 compounds, 0.098% hits. purified PglD enzyme, DTNB colorimetric CoA detection. UDP-N-acetylbacillosamine N-acetyltransferase PglD (Campylobacter jejuni); in the data active = inhibition above about 16%, passing the limit was not always enough; inconclusive = no clear call, values can overlap the other calls
RAD54 branch = inhibitors of human RAD54 branch migration, primary screen, biochemical, fluorescence, single point. RAD54 Holliday junction branch migration, FAM/BHQ fluorescence. AID 602329, 2012. 360,000 compounds, 0.14% hits. DNA repair and recombination protein RAD54-like (Homo sapiens), Q92698. inhibition, % at 10.4 µM;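 active = mean normalized replicate activity at least 40 and at least half of replicates scoring 40 or more; inconclusive = only one of the two criteria met; inactive = mean below 40 and under half of replicates reaching 40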;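 note: inhibitors cause a drop in the FAM fluorescence signal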
E-sel inducer = E-selectin induction in HUVECs, primary screen, imaging, HUVEC, immunofluorescence imaging, single point. P16581. normalized: neutral wells 0, TNF-alpha wells 100. activation, % at 7.58 µM. 260,000 compounds, 0.37% hits. AID 686992, 2013;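 active = mean E-selectin-positive cell signal at least 10% of the positive control, reached in at least 60% of replicates, without over 20% cell loss; inconclusive = no rule given, readout overlaps actives, possibly toxicity-flagged; inactive = the rest, including those meeting only one limit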
Target sequence (P16581 whole entry, looked up): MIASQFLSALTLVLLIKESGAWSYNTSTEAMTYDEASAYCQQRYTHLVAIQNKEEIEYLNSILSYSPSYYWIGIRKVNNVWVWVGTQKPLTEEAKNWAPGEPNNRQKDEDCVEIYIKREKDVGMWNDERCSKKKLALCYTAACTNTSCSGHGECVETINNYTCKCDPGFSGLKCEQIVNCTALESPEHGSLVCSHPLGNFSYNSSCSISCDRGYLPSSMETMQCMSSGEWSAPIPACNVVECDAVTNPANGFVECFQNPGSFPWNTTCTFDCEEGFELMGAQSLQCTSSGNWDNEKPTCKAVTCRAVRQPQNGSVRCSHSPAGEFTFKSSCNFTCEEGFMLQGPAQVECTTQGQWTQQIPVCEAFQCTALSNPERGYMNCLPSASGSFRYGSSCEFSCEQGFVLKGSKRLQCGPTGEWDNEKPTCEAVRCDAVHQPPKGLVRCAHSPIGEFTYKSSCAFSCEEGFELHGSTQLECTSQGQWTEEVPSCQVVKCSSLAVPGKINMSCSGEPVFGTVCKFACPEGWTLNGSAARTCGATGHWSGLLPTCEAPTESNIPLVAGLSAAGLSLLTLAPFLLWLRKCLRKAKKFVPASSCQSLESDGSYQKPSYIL
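assay system = HUVEC, human umbilical vein endothelial cells | input = 3,000 HUVEC seeded per well | medium = EGM-2 growth medium on 0.1% gelatin-coated wells | dosing = one compound dose added by pin transfer | signal = immunofluorescence imaging | read-out basis = % PE-positive cells | control set = TNF-alpha, DMSO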
rRNA inh HTS = reduced GFP signal of wild-type E. coli, primary screen, bacterial rRNA inhibitor project, GFP/RFP fluorescence, OD600, single point | E. coli WT GFP vs humanized-ribosome RFP mutants, 24 h; stronger effect = lower value; DMSO median 0, no signal -100 | GFP signal change (wild-type ribosome), % (concentration not given with the values) | 350,000 compounds, 1.6% hits | AID 720706, 2013;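 active = significant combined selectivity score with lowered wild-type GFP, culture density cut under 30%, mutant RFP and density less affected; inactive = any of these conditions unmet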
RAD52 inh = RAD52 DNA annealing inhibitors, primary screen, biochemical, FRET, single point, set 2 | DNA repair protein RAD52 homolog (Homo sapiens), P43351 | recombinant RAD52 DNA annealing, FRET fluorescence | inhibition, % at 18.7 µM | 360,000 compounds, 0.46% hits | AID 651710, 2012;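 active = every replicate showing at least 50% inhibition; inconclusive = mean inhibition at least 50% but not in every replicate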
XiGFP reactiv = activators of inactive X chromosome reactivation, primary screen, imaging, XiGFP fibroblasts, GFP high-content imaging, set 2; 360,000 compounds, 0.055% hits; AID 743238, 2013; activation, % at 7.58 µM; XiGFP mouse fibroblasts, % GFP-positive cells imaging, 3 d; cells co-treated with 5-aza-dC sensitizer; scaled so ellipticine positive control = 100%;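 active = mean normalized replicate activation at least 10% and every replicate at or above 10%; inconclusive = only one of the two criteria met; inactive = mean below 10% and not all replicates reach 10%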
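System: XiGFP fibroblasts, SV40-immortalized. Medium: DMEM plus 5-aza-dC sensitizer. Doses: single point. Timing: 3 d treatment, 15 min room-temperature fixation. Control set: ellipticine 6 µM.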
Large screens that a line does not name were inactive.

Brc1ccc(-c2csc(N/N=C/c3ccco3)n2)cc1	rRNA inh HTS -38 (no result: E-sel inducer)
CCCCC1(CO)C(=O)N(c2ccccc2)N(c2ccccc2)C1=O	none
C[C@@H]1CCCCO[C@@H](CN(C)C(=O)C2CCCCC2)[C@H](C)CN([C@@H](C)CO)C(=O)c2cc(NC(=O)NC3CCCCC3)ccc2O1	none (no result: E-sel inducer, rRNA inh HTS, XiGFP reactiv)
Cc1ccc(C)c(NC(=O)CSc2n[nH]c(-c3ccncc3)n2)c1	none (no result: E-sel inducer, rRNA inh HTS, RAD52 inh, XiGFP reactiv)
CO[C@@H]1CC[C@H]2CCOc3c(C#N)cccc3C(=O)N(C)C[C@@H](C)C(=O)N(C)C[C@H]1O2	none
COc1ccc(S(=O)(=O)N(C)C[C@H]2Oc3c(NS(=O)(=O)c4ccc(F)cc4)cccc3C(=O)N([C@@H](C)CO)C[C@H]2C)cc1	none (no result: RAD52 inh)
COc1ccc(S(=O)(=O)N(C)C[C@@H]2Oc3ccc(NC(=O)c4ccncc4)cc3C(=O)N([C@@H](C)CO)C[C@@H]2C)cc1	E-sel inducer 37
CC(C)C[C@@H]1COc2cccc(N3CCCC3)c2S(=O)(=O)N1	rRNA inh HTS -28.0 (no result: PglD DTNB, RAD54 branch)
Cc1ccc(NC(=O)CCl)cc1S(=O)(=O)N1CCCCCC1	rRNA inh HTS -16 (no result: PglD DTNB, RAD54 branch, E-sel inducer)
O=Cc1c(-c2ccc(Cl)cc2)oc2ccc(O)cc12	rRNA inh HTS -30.2 (no result: E-sel inducer)
Cc1nc2ccccc2n1Cc1ccc(Br)cc1	rRNA inh HTS -47 (no result: E-sel inducer)
COc1cccc(-c2cccc(-c3nc(C(=O)Nc4ccc(-c5ccccc5)cc4)cc4c3[C@@H](CCO)N(S(=O)C(C)(C)C)C4)c2)c1 (stereo partly specified)	E-sel inducer 35.7 (no result: PglD DTNB, RAD54 branch)
O=C(C[C@H]1CC[C@H]2[C@@H](COC[C@H](O)CN2Cc2ccccc2F)O1)N[C@H]1CCN(Cc2ccccc2)C1	none (no result: E-sel inducer, rRNA inh HTS, XiGFP reactiv)
Cc1[nH]c2ccccc2c1/C=N/NC(=S)NC(C)C	rRNA inh HTS -47 (no result: PglD DTNB, RAD54 branch)
CCc1nc(N2[C@H](CO)[C@H](c3ccccc3-c3ccc(F)cc3)[C@@H]2C#N)sc1C	RAD52 inh 60 (no result: PglD DTNB, RAD54 branch)
Cc1ccc(S(=O)(=O)N2CCN(C(=O)COC(=O)c3nc(Cl)ccc3Cl)CC2)c(C)c1	none
COc1ccc2c3c(n(C)c2c1)[C@@H](CO)NCC31CCN(Cc2cc(-c3ccccc3)on2)CC1	RAD52 inh 58.8 (no result: PglD DTNB, RAD54 branch)
COc1ccc2c3c(n(C)c2c1)[C@@H](CO)NCC31CCN(S(=O)(=O)c2cccc(C)c2)CC1	RAD52 inh 54.1 (no result: PglD DTNB, RAD54 branch)
CCc1nc2oc3ccccc3c(=O)c2c(=O)n1-c1ccccc1	none (no result: rRNA inh HTS, RAD52 inh, XiGFP reactiv)
CC(=O)Nc1sc2c(c1-c1nc3ccccc3s1)CCN(C(C)C)C2	RAD54 branch 78 (no result: E-sel inducer, rRNA inh HTS, RAD52 inh, XiGFP reactiv)
COc1ccc(Cc2nnc(NC(=O)c3cccc([N+](=O)[O-])c3C)s2)cc1	none (no result: E-sel inducer, rRNA inh HTS, RAD52 inh, XiGFP reactiv)
O=C(CNCc1cccc2ccccc12)Nc1ccccc1[N+](=O)[O-]	rRNA inh HTS -30.6 (no result: PglD DTNB, RAD54 branch)
COC(=O)c1cc(C)sc1NC(=O)C1CC(=O)NN1Cc1ccccc1 (stereo unspecified)	rRNA inh HTS -32 (no result: PglD DTNB, RAD54 branch, E-sel inducer)
COc1ccc(S(=O)(=O)Nc2ccc3c(c2)CC(=O)N([C@H](C)CO)C[C@H](C)[C@@H](CN(C)S(C)(=O)=O)O3)cc1	none
Cc1cc(C)c2nc(NNC(=O)c3ccc(S(=O)(=O)N4CCc5ccccc5C4)cc3)sc2c1	none
COc1ccccc1-c1noc2ncnc(Nc3ccc4c(c3)OCO4)c12	none
COCC(=O)Nc1ccc2c(c1)[C@H]1C[C@@H](CC(=O)N3CCOCC3)O[C@H](CO)[C@H]1O2	none
Cc1ccc(C(=O)Nc2sc3c(c2C(=O)O)CCCCC3)o1	none (no result: E-sel inducer, rRNA inh HTS, RAD52 inh, XiGFP reactiv)
COCCCNC1=C(Cl)C(=O)c2ccccc2C1=O	rRNA inh HTS -40.0
COc1ccc(S(=O)(=O)N(C)C[C@@H]2Oc3ccc(NC(=O)c4ccncc4)cc3C(=O)N([C@H](C)CO)C[C@H]2C)cc1	E-sel inducer 28
CN(C)CCCN1C(=O)c2oc3ccc(Cl)cc3c(=O)c2C1c1cccnc1 (stereo unspecified)	none
CN(C)c1cc(NC(=O)CN2CCCC2)c2ccccc2n1	RAD54 branch 78 (no result: E-sel inducer)
COc1cccc(NC(=O)CN(C)CC(=O)Nc2ccccc2-c2ccccc2)c1	rRNA inh HTS -24.3
COc1ccccc1C#Cc1ccc2c(c1)O[C@@H](CN(C)Cc1cncnc1)[C@@H](C)CN([C@@H](C)CO)S2(=O)=O	none
O=C(COC(=O)/C=C/c1ccc(OC(F)F)cc1)NC1CCCCCC1	rRNA inh HTS -18.1
COc1ccc(S(=O)(=O)NCCSc2ccc(Cl)cc2)cc1OC	rRNA inh HTS -38 (no result: E-sel inducer, XiGFP reactiv)
O=C(C1CCCN(c2ncnc3c2nc2n3CCCCC2)C1)N1CCN(c2cccc(Cl)c2)CC1 (stereo unspecified)	none
CC(C)c1c(O)ccc2c1CC[C@H]1C(C)(C)CCC[C@]21C	rRNA inh HTS -14
CC(=O)Nc1ccc2c(c1)C(=O)N(C)[C@@H]1CC[C@@H](CC(=O)NCc3ccccc3)O[C@H]1CO2	none
COc1ccc2c3c(n(C)c2c1)[C@H](CO)NCC31CN(Cc2ccc(Cl)cc2)C1	none (no result: PglD DTNB, RAD54 branch, E-sel inducer, RAD52 inh)
COc1ccc(OCC(O)COc2ccc(OC)cc2)cc1	none (no result: E-sel inducer, rRNA inh HTS, RAD52 inh, XiGFP reactiv)
Cc1noc(C)c1NC(=O)Nc1ccc2c(c1)C(=O)N([C@H](C)CO)C[C@H](C)[C@H](CN(C)C(=O)NC(C)C)OCCCC[C@H](C)O2	none (no result: E-sel inducer)
O=c1[nH]c2ccccc2c(O)c1O	PglD DTNB 32 (no result: E-sel inducer, rRNA inh HTS, XiGFP reactiv)
CN(C)CC/C=C1\c2ccccc2Sc2ccc(Cl)cc21	none
N#C/C(=N\Nc1ccc(F)cc1)C(=O)C1CC1	rRNA inh HTS -34

Source: PubChem
